The species named for data set [1] is Homo sapiens. As to the kind of experiment: Binding affinity to 18 bp double-stranded DNA (unknown origin) assessed as DNA stabilization by fluorescence melting assay. In outline:
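Fluorescence melting in a real-time PCR cycler (excitation 488 nm, emission 520 nm). The HTS target carried 5′-Dabcyl and 3′-fluorescein; the 18 bp duplex was also a target. Mixtures held 0.25 μM DNA plus ligand in 10 mM LiOH, 50 mM KCl, pH 7.4 (H3PO4). Samples were denatured at 95 °C for 5 min, cooled to 30 °C at 0.5 °C/min, then heated to 90 °C and recooled at 0.2 °C/min. Tm came from the first derivative, ≥3 repeats.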

Data set [2] is described as follows: Stability of the compound assessed as retention time. Type of data set: physicochemical. Put shortly:
(§1)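 30 μM ligand in 10 mM Tris-HCl, 50 mM KCl, pH 7.5 irradiated at 308 nm (0.022 J/min), 25 °C, for increasing times; analysed by LC on C18 (water/acetonitrile 4–80% gradient with 0.1% formic acid over 20 min, 0.02 mL/min) with positive-mode ESI-MS, m/z 100–2500.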

For data set [3], the species on record is Homo sapiens. As to the kind of experiment: Stabilization of double-stranded DNA (unknown origin) assessed as DNA modifications at 20 to 50 uM measured 20 mins post UV irradiation by PAGE analysis.
The species named for data set [4] is Homo sapiens. Kind of data set: Stabilization of single-stranded DNA 5'-GGATGTGAGTGTGAGTGTGAGG-3' (unknown origin) assessed as DNA modifications at 20 to 50 uM measured 20 mins post UV irradiation by PAGE analysis. Put shortly:
(§2)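 Tel22 or single-stranded 22-mer 5′-32P end-labelled with T4 kinase; 1 μM DNA in 10 mM Tris, 50 mM KCl, pH 7.5 with increasing ligand, irradiated at 308 nm for variable time (or ligand pre-irradiated 30 min, or non-irradiated); products run on 20% polyacrylamide/7 M urea in 1× TBE, quantified by phosphorimaging.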

Data set [5] is filed under the species Homo sapiens. Kind of data set: Stabilization of G-quadruplex folded telomeric sequence Tel22 DNA (unknown origin) assessed as DNA modifications at 20 to 50 uM measured 20 mins post UV irradiation by PAGE analysis. Put shortly:
as §2

For data set [6], the species on record is Homo sapiens. Kind of data set: Binding affinity to G-quadruplex folded telomeric sequence Tel22 DNA (unknown origin) assessed as DNA stabilization measured 25 mins post UV irradiation by circular dichroism spectral analysis. In general terms: Circular dichroism is widely used to follow secondary structure.
The species named for data set [7] is Homo sapiens. As to the kind of experiment: Binding affinity to G-quadruplex folded telomeric sequence Tel22 DNA (unknown origin) assessed as DNA stabilization at 8 uM by circular dichroism spectral analysis relative to control.
Data set [8] is described as follows: Stability of the compound assessed as retention time after 3 mins of UV irradiation. Type of data set: physicochemical. As to conditions: 0.05 h. Put shortly:
as §1

Data set [9] is described as follows: Stability of the compound assessed as retention time after 25 mins of UV irradiation. Format: physicochemical. In outline:
as §1

The species named for data set [10] is Homo sapiens. As to the kind of experiment: Binding affinity to human telomeric sequence 5'-AGGGTTAGGGTTAGGGTTAGGGT-3' assessed as thermal stability by fluorescence melting assay relative to control. Put shortly:
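Fluorescence melting on a LightCycler (ex 488, em 520 nm); 0.25 μM 5′-Dabcyl/3′-fluorescein HTS oligo in 10 mM LiOH, 50 mM KCl, pH 7.4 (H3PO4); ligand 0.5–10 μM; denatured 95 °C 5 min, cooled to 30 °C, melted 0.2 °C/min to 90 °C; Tm from first derivative; ≥3 repeats.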

In data set [11] the test system is DNA. Kind of data set: Binding affinity to calf thymus DNA assessed as DNA stabilization at 8 uM by circular dichroism spectral analysis. As to conditions: Bos taurus.
The species named for data set [12] is Homo sapiens. As to the kind of experiment: Binding affinity to G-quadruplex folded telomeric sequence Tel22 DNA (unknown origin) assessed as DNA stabilization at 8 uM by circular dichroism spectral analysis.
The species named for data set [13] is Homo sapiens. As to the kind of experiment: Binding affinity to human telomeric sequence 5'-AGGGTTAGGGTTAGGGTTAGGGT-3' assessed as change in melting temperature at 10 uM by fluorescence melting assay.
A short description of data set [14]: Stability of the compound assessed as retention time after 100 mins of UV irradiation. Type of data set: physicochemical. Put shortly:
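Ligand (30 μM) in 10 mM Tris-HCl, 50 mM KCl, pH 7.5 was irradiated at 308 nm (0.022 J/min) at 25 °C for increasing times. Samples ran on C18 HPLC at 0.02 mL/min with a water/acetonitrile gradient (0.1% formic acid) of 4–80% over 20 min. Detection was positive-mode ESI-MS (4.5 kV, m/z 100–2500).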

Activity calls are given as the source filed them. The calls are words filed in the database; no cut-off is given here.

Turning to `COc1ccc(-c2coc3cc4oc(=O)c(CC(=O)N5CCN(CCO)CC5)c(C)c4cc23)cc1`, the outcome in [1] was inactive.

For `Cc1c(CCC(=O)N2CCN(C)CC2)c(=O)oc2cc3occ(-c4ccccc4)c3cc12`, the outcome in data set [1] was inactive.

For `Cc1c(CC(=O)N2CCN(C)CC2)c(=O)oc2cc3occ(-c4ccc(Cl)cc4)c3cc12`, the results for the Retention_time in data set [2], in data set [8] and in data set [9] were 17.2 min, 16.1 min and 16.1 min, respectively. Besides, the result in [3], in [4] and in data set [5] was Active. For the same compound, the outcome in data set [6], in data set [7], in [1], in data set [10], in data set [11] and in data set [12] was inactive.

Regarding `Cc1cc2c3c([n+](C)c4ccc(F)cc4c3c1)-c1cc(F)ccc1N2C`, in data set [13], the deltaTm was determined as 30 °C.

Take `Cc1c(CCC(=O)NCCCn2ccnc2)c(=O)oc2cc3occ(-c4ccc(F)cc4)c3cc12`: in data set [1], the result was inactive.

For `Cc1c(CC(=O)N(C)C2CCN(C)CC2)c(=O)oc2c(C)c3occ(-c4ccccc4)c3cc12`, the Retention_time in data set [2] was 17 min; in [14], 16.6 min; in data set [8] it was 16.6 min; in data set [9], 16.6 min. For the same compound, the result in data set [3], in data set [4] and in [5] was Active. In addition, the result in data set [6], in data set [7], in data set [1], in [11] and in data set [12] was inactive.

In the case of `CN(C)c1ccc(Nc2c3ccc(NC(=O)CCN4CCCC4)cc3nc3cc(NC(=O)CCN4CCCC4)ccc23)cc1`, the deltaTm in [13] is 32 °C.

For the origin of these results see ChEMBL document CHEMBL2311519, “Identification and characterization of new DNA G-quadruplex binders selected by a combination of ligand and structure-based virtual screening approaches” (J Med Chem, 2013).
